These results are taken from ChEMBL document CHEMBL3414560, “Discovery of 4-(dihydropyridinon-3-yl)amino-5-methylthieno[2,3-d]pyrimidine derivatives as potent Mnk inhibitors: synthesis, structure-activity relationship analysis and biological evaluation” (Eur J Med Chem, 2015).

The source made the active and inactive calls. The calls are words filed in the database; no cut-off is given here.

Assay [1] concerns the target T1, MAP kinase-interacting serine/threonine-protein kinase 1 (Homo sapiens, UniProt Q9BUB5). Description: Inhibition of Mnk1 (unknown origin) pre-incubated for 10 mins before eIF4E peptide substrate addition by ADP-Glo kinase assay.
Target sequence in this assay (Q9BUB5 whole entry): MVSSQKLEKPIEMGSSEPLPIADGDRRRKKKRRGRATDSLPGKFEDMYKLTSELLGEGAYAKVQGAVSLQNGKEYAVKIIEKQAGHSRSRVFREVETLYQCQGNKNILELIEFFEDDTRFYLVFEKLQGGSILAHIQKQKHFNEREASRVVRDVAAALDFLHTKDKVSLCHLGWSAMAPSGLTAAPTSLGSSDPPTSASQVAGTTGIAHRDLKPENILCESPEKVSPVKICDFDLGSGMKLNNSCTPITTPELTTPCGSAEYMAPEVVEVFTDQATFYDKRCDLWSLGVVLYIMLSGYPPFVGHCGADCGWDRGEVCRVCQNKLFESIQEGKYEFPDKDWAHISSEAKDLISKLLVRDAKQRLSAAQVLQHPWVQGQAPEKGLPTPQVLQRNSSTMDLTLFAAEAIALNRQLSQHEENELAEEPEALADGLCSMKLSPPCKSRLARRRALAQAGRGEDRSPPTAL
Assay [2] addresses MAP kinase-interacting serine/threonine-protein kinase 2 (Homo sapiens, UniProt Q9HBH9). Briefly: Inhibition of Mnk2 (unknown origin) pre-incubated for 10 mins before eIF4E peptide substrate addition by ADP-Glo kinase assay. (In general: ADP-Glo first removes unused ATP, then detects ADP through luciferase.)
Assay [3] relates to MV4-11. Description: Growth inhibition of human MV4-11 cells after 72 hrs by resazurin assay. As to conditions: MV4-11, 72 h. The class given is functional. (In general: Alamar Blue is a resazurin reagent that responds to reducing activity.)
The target in assay [4] is CDK2/Cyclin A2 (Homo sapiens) (UniProt P24941+P20248). Briefly: Inhibition of CDK2/cyclinA (unknown origin) assessed as reduction in kinase activity at 10 uM using ATP. The class given is protein-complex assay.
Assay [5] addresses CDK9/cyclin T1 (Homo sapiens) (UniProt O60563+P50750). Briefly: Inhibition of CDK9/cyclinT1 (unknown origin) assessed as reduction in kinase activity at 10 uM using ATP. The class given is protein-complex assay.
Assay [6] addresses Mitogen-activated protein kinase 1 (Homo sapiens) (UniProt P28482). Briefly: Inhibition of MAPK1 (unknown origin) assessed as reduction in kinase activity at 10 uM using ATP.
Assay [7] addresses Serine/threonine-protein kinase mTOR (Homo sapiens) (UniProt P42345). Description: Inhibition of mTOR (unknown origin) assessed as reduction in kinase activity at 10 uM using ATP.
Assay [8] addresses RAC-alpha serine/threonine-protein kinase (Homo sapiens) (UniProt P31749). Briefly: Inhibition of PKBalpha (unknown origin) assessed as reduction in kinase activity at 10 uM using ATP.
The target in assay [9] is Mitogen-activated protein kinase 14 (Homo sapiens) (UniProt Q16539). Briefly: Inhibition of SAPK2a (unknown origin) assessed as reduction in kinase activity at 10 uM using ATP.
A further assay is filed under the species Homo sapiens. Briefly: Inhibition of PI3K (unknown origin) assessed as reduction in kinase activity at 10 uM using ATP.
The target of assay [10] is Receptor-type tyrosine-protein kinase FLT3 (Homo sapiens) (UniProt P36888). Briefly: Inhibition of FLT3 (unknown origin) assessed as reduction in kinase activity at 10 uM using ATP.
Assay [11] has as its target Serine/threonine-protein kinase pim-1 (Homo sapiens) (UniProt P11309). Description: Inhibition of PIM1 (unknown origin) assessed as reduction in kinase activity at 10 uM using ATP.
The test system of assay [12] is MV4-11. Description: Induction of apoptosis in human MV4-11 cells at 20 uM after 24 hrs by FITC annexin-V/PI staining based flow cytometry. The class given is functional. Summed up:
(§1)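 MV-4-11 cells seeded at 8 × 10^4, overnight at 37 °C, 5% CO2, then treated 24 h (DMSO diluent control); pellets collected (300 × g, 5 min), stained with FITC annexin V/PI kit and analysed by flow cytometry within 1 h; apoptotic = annexin V+/PI− plus annexin V+/PI+ cells.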
For orientation: Flow cytometry measures light scatter and fluorescence of single cells or particles in a stream.

The test system of assay [13] is MV4-11. Description: Induction of caspase-3/7 activation in human MV4-11 cells at 20 uM after 24 hrs. The class given is functional, cell-based. The method, boiled down: (§2)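 MV-4-11 cells treated 24 h, DMSO diluent as control; caspase-3/7 activity measured with Apo-ONE homogeneous caspase-3/7 kit per manufacturer, read on plate reader; expressed as relative activity.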

Assay [14] relates to MV4-11. Description: Induction of cell cycle arrest in human MV4-11 cells assessed as accumulation at G1 phase at 20 uM after 24 hrs by FITC propidium iodide staining based flow cytometry (reference value: 58.1%). The class given is functional.
Assay [15] concerns MV4-11. Description: Induction of cell cycle arrest in human MV4-11 cells assessed as accumulation at subG1 phase at 20 uM after 24 hrs by FITC propidium iodide staining based flow cytometry (reference value: 7.7%). It is filed as functional.
For assay [16], the system named is MV4-11. Briefly: Induction of cell cycle arrest in human MV4-11 cells assessed as accumulation at S phase at 20 uM after 24 hrs by FITC propidium iodide staining based flow cytometry (reference value: 16.7%). The class given is functional.
Assay [17] deals with MV4-11. Briefly: Induction of cell cycle arrest in human MV4-11 cells assessed as accumulation at G2/M phase at 20 uM after 24 hrs by FITC propidium iodide staining based flow cytometry (reference value: 17.5%). The class given is functional.
The target of assay [18] is T1, MAP kinase-interacting serine/threonine-protein kinase 1. Briefly: Inhibition of Mnk1 in human MV4-11 cells assessed as reduction in eIF4E Ser209 phosphorylation at 20 uM after 24 hrs by Western blotting method. It is filed as cell-based. Summed up: (§3)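 MV-4-11 cells in RPMI-1640 with 10% FBS, exposed 24 h (DMSO diluent control); Western blot probing Mnk1, eIF4E, p-eIF4E Ser209, Bcl-2, Mcl-1, cyclin D1, PARP, cleaved PARP; β-actin as loading control; HRP-conjugated anti-mouse/anti-rabbit IgG secondaries.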
Target sequence in this assay (Q9BUB5 whole entry, looked up): as the sequence (Q9BUB5 whole entry) above

Assay [19] deals with MV4-11. Briefly: Effect on total Mnk1 protein level in human MV4-11 cells at 20 uM after 24 hrs by Western blotting method. The class given is functional, cell-based. Summed up:
as §3

In assay [20] the test system is MV4-11. Briefly: Effect on total eIF4E protein level in human MV4-11 cells at 20 uM after 24 hrs by Western blotting method. The class given is functional, cell-based. Summed up: as §3
Assay [21] concerns MV4-11. Briefly: Induction of apoptosis in human MV4-11 cells assessed as reduction in Mcl1 expression at 20 uM after 24 hrs by Western blotting method. The class given is functional, cell-based. The method, boiled down: as §3
Assay [22] relates to MV4-11. Description: Induction of apoptosis in human MV4-11 cells assessed as induction of PARP cleavage expression at 20 uM after 24 hrs by Western blotting method. The class given is functional, cell-based. Summed up:
as §3

Assay [23] concerns MV4-11. Briefly: Reduction in cyclin D1 expression in human MV4-11 cells at 20 uM after 24 hrs by Western blotting method. It is filed as functional, cell-based. The method, boiled down: (§4)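 MV-4-11 AML cells grown in RPMI-1640 with 10% FBS, treated 24 h at the stated concentration against a DMSO diluent control. Lysates probed by Western blot for cyclin D1, with β-actin as loading control and HRP-conjugated anti-mouse/anti-rabbit IgG secondaries.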

Assay [24] relates to MV4-11. Briefly: Induction of apoptosis in human MV4-11 cells assessed as viable cells level at 20 uM after 24 hrs by FITC annexin-V/PI staining based flow cytometry (reference value: 91.49%). It is filed as functional. Summed up:
as §1

The test system of assay [25] is MV4-11. Briefly: Induction of apoptosis in human MV4-11 cells assessed as early apoptotic cells level at 20 uM after 24 hrs by FITC annexin-V/PI staining based flow cytometry (reference value: 3.02%). The class given is functional. The method, boiled down:
as §1

Assay [26] has as its system MV4-11. Briefly: Induction of apoptosis in human MV4-11 cells assessed as late apoptotic cells level at 20 uM after 24 hrs by FITC annexin-V/PI staining based flow cytometry (reference value: 5.4%). It is filed as functional. The method, boiled down:
as §1

Assay [27] has as its system MV4-11. Briefly: Induction of apoptosis in human MV4-11 cells assessed as necrotic cells level at 20 uM after 24 hrs by FITC annexin-V/PI staining based flow cytometry (reference value: 0.1%). It is filed as functional. The method, boiled down: as §1
The subject of assay [28] is MV4-11. Briefly: Induction of apoptosis in human MV4-11 cells at 10 uM after 24 hrs by FITC annexin-V/PI staining based flow cytometry. It is filed as functional. The method, boiled down:
as §1

Assay [29] concerns MV4-11. Description: Induction of caspase-3/7 activation in human MV4-11 cells at 10 uM after 24 hrs. It is filed as functional, cell-based. Summed up: as §2
The subject of assay [30] is MV4-11. Description: Induction of cell cycle arrest in human MV4-11 cells assessed as accumulation at G1 phase at 10 uM after 24 hrs by FITC propidium iodide staining based flow cytometry (reference value: 58.1%). It is filed as functional.
Assay [31] concerns MV4-11. Description: Induction of cell cycle arrest in human MV4-11 cells assessed as accumulation at subG1 phase at 10 uM after 24 hrs by FITC propidium iodide staining based flow cytometry (reference value: 7.7%). It is filed as functional.
The subject of assay [32] is MV4-11. Briefly: Induction of cell cycle arrest in human MV4-11 cells assessed as accumulation at S phase at 10 uM after 24 hrs by FITC propidium iodide staining based flow cytometry (reference value: 16.7%). It is filed as functional.
In assay [33] the test system is MV4-11. Description: Induction of cell cycle arrest in human MV4-11 cells assessed as accumulation at G2/M phase at 10 uM after 24 hrs by FITC propidium iodide staining based flow cytometry (reference value: 17.5%). The class given is functional.
The subject of assay [34] is MV4-11. Briefly: Induction of apoptosis in human MV4-11 cells assessed as reduction in Mcl1 expression at 10 uM after 24 hrs by Western blotting method. It is filed as functional, cell-based. The method, boiled down: as §3
The test system of assay [35] is MV4-11. Briefly: Induction of apoptosis in human MV4-11 cells assessed as induction of PARP cleavage expression at 10 uM after 24 hrs by Western blotting method. It is filed as functional, cell-based. Summed up:
as §3

For assay [36], the system named is MV4-11. Briefly: Reduction in cyclin D1 expression in human MV4-11 cells at 10 uM after 24 hrs by Western blotting method. The class given is functional, cell-based. The method, boiled down:
as §4

In assay [37] the test system is MV4-11. Briefly: Induction of apoptosis in human MV4-11 cells assessed as viable cells level at 10 uM after 24 hrs by FITC annexin-V/PI staining based flow cytometry (reference value: 91.49%). The class given is functional. Summed up:
as §1

Assay [38] concerns MV4-11. Description: Induction of apoptosis in human MV4-11 cells assessed as early apoptotic cells level at 10 uM after 24 hrs by FITC annexin-V/PI staining based flow cytometry (reference value: 3.02%). It is filed as functional. The method, boiled down:
as §1

Assay [39] relates to MV4-11. Description: Induction of apoptosis in human MV4-11 cells assessed as late apoptotic cells level at 10 uM after 24 hrs by FITC annexin-V/PI staining based flow cytometry (reference value: 5.4%). It is filed as functional. Summed up:
as §1

The subject of assay [40] is MV4-11. Briefly: Induction of apoptosis in human MV4-11 cells assessed as necrotic cells level at 10 uM after 24 hrs by FITC annexin-V/PI staining based flow cytometry (reference value: 0.1%). It is filed as functional. The method, boiled down:
as §1

The target of assay [41] is T1, MAP kinase-interacting serine/threonine-protein kinase 1. As to conditions: MV4-11, 10 uM.
Target sequence in this assay (Q9BUB5 whole entry, looked up): as the sequence (Q9BUB5 whole entry) above

Mitogen-activated protein kinase 14 (Homo sapiens), sequence (Q16539 whole entry): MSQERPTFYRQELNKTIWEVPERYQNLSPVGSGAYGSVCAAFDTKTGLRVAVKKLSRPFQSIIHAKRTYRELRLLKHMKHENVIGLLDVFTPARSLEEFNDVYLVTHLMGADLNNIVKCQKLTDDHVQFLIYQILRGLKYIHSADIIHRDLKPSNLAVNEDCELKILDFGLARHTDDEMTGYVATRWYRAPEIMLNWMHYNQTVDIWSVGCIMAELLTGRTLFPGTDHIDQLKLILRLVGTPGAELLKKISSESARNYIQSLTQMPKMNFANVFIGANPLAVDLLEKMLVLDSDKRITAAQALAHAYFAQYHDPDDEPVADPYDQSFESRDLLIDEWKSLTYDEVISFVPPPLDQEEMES
Receptor-type tyrosine-protein kinase FLT3 (Homo sapiens), sequence (P36888 whole entry): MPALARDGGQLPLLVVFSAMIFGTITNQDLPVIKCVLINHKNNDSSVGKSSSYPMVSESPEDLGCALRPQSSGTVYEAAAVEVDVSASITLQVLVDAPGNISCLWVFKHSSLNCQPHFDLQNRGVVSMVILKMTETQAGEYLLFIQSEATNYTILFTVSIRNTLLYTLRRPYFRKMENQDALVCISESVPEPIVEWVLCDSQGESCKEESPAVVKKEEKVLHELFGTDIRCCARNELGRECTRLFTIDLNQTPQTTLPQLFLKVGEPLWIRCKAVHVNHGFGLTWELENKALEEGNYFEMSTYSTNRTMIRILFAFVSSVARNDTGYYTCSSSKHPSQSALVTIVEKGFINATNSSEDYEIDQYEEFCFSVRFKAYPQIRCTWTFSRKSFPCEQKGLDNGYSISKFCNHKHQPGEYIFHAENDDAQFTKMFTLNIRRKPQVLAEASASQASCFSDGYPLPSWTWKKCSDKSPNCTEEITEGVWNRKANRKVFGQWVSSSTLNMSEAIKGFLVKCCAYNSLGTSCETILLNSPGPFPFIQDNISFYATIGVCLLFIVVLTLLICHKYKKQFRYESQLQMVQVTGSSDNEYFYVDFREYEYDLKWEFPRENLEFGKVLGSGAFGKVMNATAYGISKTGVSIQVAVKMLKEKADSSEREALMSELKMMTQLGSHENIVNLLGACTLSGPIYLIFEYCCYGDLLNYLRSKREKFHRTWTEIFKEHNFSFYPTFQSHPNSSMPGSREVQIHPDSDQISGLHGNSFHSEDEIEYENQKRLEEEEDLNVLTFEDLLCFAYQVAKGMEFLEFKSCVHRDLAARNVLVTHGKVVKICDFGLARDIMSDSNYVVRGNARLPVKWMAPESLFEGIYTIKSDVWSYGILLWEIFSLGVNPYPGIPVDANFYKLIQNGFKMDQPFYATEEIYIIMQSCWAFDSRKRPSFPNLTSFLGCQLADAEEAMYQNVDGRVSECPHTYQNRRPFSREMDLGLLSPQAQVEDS
MAP kinase-interacting serine/threonine-protein kinase 2, sequence (Q9HBH9 whole entry): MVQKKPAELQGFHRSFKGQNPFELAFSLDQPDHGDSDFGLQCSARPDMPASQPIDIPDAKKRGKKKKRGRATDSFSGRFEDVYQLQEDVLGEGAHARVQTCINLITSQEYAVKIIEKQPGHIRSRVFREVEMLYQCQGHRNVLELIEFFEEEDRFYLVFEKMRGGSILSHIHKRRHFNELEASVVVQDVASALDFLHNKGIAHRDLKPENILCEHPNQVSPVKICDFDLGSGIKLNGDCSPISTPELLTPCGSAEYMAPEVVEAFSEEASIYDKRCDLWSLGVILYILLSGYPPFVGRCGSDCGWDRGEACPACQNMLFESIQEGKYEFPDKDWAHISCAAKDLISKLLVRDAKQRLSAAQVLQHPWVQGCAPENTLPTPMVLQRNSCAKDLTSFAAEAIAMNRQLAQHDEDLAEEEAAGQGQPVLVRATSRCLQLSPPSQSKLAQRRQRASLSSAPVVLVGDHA
RAC-alpha serine/threonine-protein kinase (Homo sapiens), sequence (P31749 whole entry): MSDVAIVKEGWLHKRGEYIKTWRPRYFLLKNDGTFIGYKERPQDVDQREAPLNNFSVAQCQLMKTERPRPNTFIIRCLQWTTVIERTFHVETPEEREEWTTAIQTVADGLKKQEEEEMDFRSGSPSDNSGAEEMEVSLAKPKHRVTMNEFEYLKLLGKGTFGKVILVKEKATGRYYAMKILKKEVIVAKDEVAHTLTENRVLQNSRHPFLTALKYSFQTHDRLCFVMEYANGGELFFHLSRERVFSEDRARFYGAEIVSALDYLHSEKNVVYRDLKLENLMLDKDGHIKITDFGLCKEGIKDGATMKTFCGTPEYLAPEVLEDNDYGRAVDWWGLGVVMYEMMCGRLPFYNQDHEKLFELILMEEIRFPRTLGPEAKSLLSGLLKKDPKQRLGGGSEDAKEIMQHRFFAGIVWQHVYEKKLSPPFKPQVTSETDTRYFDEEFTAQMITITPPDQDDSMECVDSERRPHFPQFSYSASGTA
Mitogen-activated protein kinase 1 (Homo sapiens), sequence (P28482 whole entry): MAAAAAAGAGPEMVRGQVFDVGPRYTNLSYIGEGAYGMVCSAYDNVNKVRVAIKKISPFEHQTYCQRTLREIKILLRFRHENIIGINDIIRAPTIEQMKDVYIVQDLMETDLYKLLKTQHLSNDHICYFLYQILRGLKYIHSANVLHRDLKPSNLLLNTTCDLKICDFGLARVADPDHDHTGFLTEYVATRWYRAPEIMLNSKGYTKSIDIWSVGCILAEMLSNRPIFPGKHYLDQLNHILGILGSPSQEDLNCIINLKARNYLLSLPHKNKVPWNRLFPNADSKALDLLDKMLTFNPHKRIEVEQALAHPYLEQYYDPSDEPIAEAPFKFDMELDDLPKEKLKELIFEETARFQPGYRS
Serine/threonine-protein kinase pim-1 (Homo sapiens), sequence (P11309 whole entry, looked up): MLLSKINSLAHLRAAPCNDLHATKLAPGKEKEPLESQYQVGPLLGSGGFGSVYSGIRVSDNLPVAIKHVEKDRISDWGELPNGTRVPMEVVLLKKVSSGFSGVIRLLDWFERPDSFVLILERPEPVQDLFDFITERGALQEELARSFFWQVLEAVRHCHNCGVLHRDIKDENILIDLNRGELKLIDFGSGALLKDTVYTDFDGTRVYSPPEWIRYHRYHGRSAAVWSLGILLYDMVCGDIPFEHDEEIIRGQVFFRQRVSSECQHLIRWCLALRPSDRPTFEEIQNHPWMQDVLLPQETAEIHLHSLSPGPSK

Take `COCCCNC(=O)c1sc2ncnc(Nc3cc(C)cn(C)c3=O)c2c1C`: the Ki in [1] came out at 5 µM; in [2], 2.63 µM. Moreover, the GI50 with MV4-11 [3] was 5.73 µM. The inhibition result in assay [4], in [5], in assay [6], in assay [7], in [8] and in [9] was “inactive” in each case. Moreover, the inhibition entry (in the assay filed under Homo sapiens; in [11]) was “inactive” each time. Besides, in assay [10], the inhibition is 31%. The Activity came out at 6% in the assay on MV4-11 [12]; 72.5% with MV4-11 [14]; 12.5% in the assay on MV4-11 [15]; 8.1% in the assay on MV4-11 [16]; 6.9% in the assay on MV4-11 [17]; 83.96% with MV4-11 [24]. Moreover, the Activity is 4.52% in the assay with MV4-11 [25], 11.4% in the assay with MV4-11 [26] and 0.1% with MV4-11 [27]. The outcome with MV4-11 [13], in the assay with MV4-11 [19] and with MV4-11 [20] was inactive. The inhibition result in [18] was “Active”. Further, the outcome in the assay on MV4-11 [21], with MV4-11 [22] and in the assay on MV4-11 [23] was Active.

As to `Nc1ncnc2[nH]nc(Nc3ccc(F)cc3)c12`, in the assay with MV4-11 [3], the GI50 was determined as 4.88 µM. Also, the Activity is listed as 13% in the assay on MV4-11 [28]; 72% with MV4-11 [30]; 9.4% with MV4-11 [31]; 10.2% with MV4-11 [32]; 8.4% in the assay on MV4-11 [33]; 78.01% with MV4-11 [37]. Also, the results for the Activity in the assay with MV4-11 [38], with MV4-11 [39] and in the assay on MV4-11 [40] were 9.16%, 12.52% and 0.3%, respectively. For the same molecule, the result in the assay with MV4-11 [29] was inactive. Moreover, the result in the assay on MV4-11 [34], in the assay on MV4-11 [35] and in the assay with MV4-11 [36] was Active. The inhibition entry in [41] was “Active”.

As usually defined, the Ki is a measure of affinity in units of concentration, obtained from inhibition or displacement. Low values mean a stronger hold on the target, high ones a looser hold on the target. For orientation: GI50 means the concentration that inhibits growth by half. Read a low GI50 as more potent growth inhibition. For orientation: inhibition means the drop in the measured response relative to a control, in per cent.
